In paper PMC3677216 (Bioorganic & medicinal chemistry letters, 2013):

What was measured:
[1] = test system: MA9.3 AML cell line; experiment: Cytotoxicity in MA9.3 AML cells; type: cell-based, human; conditions: for therapeutic index: between MA9.3 AML cell line and non-cancerous human CD34+ blood stem/progenitor cells
[2] = test system: NCI-60 cell panel; experiment: NCI-60 cell panel, Sulforhodamine B assay; type: cell-based; conditions: NCI-60 panel
In short: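 NCI-60 panel screen. Viability read by Sulforhodamine B staining of total protein, a measure of cell number rather than metabolic activity. Values are GI50, defined from the change in cell counts relative to the starting number of cells. Some panel lines were not tested.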

[3] = test system: human CD34+ blood stem/progenitor cells; experiment: Cytotoxicity in normal CD34+ blood stem/progenitor cells; type: cell-based
[4] = test system: HeLa cells; experiment: Cytotoxicity; type: cell-based

SMILES: COc1cccc2c1C(=O)c1c(O)c3c(c(O)c1C2=O)C[C@@](O)(C(=O)CO)C[C@@H]3O[C@H]1C[C@H](N)[C@H](O)[C@H](C)O1 [doxorubicin]
- therapeutic index [1]: 0.9 ± 0.2

SMILES: CN(CCCOc1ccc(O)cc1)c1ccccc1 [Compound 7]
- range of distribution of GI50 values [2]: 53 fold

SMILES: N.N.[Cl][Pt][Cl] [cisplatin]
- IC50 ([1]; MA9.3 AML cells): 14 ± 0.7 µM
- therapeutic index [1]: 1.0 ± 0.2
- IC50 [3]: 15 ± 2 µM

SMILES: CN(C(=O)COc1ccc(O)cc1)c1ccccc1 [Compound 11]
- potency / anticancer cell activity (in words) [4]: anticancer cell activity was eliminated

SMILES: CN(CCCBr)c1ccccc1 [Compound 14]
- potency / anticancer cell activity (in words) [4]: loss of potency

SMILES: CN(CCCOc1ccccc1)c1ccccc1 [Compound 13]
- potency / anticancer cell activity (in words) [4]: complete loss of potency

SMILES: CC(C)N(CCOc1ccc(O)cc1)c1ccccc1 [Compound 4]
- decrease in potency relative to compound 2 [4]: 3 fold

SMILES: Oc1ccc(OCCN(CCOc2ccc(O)cc2)c2ccccc2)cc1 [Compound 5]
- potency relative to compound 3 [4]: potency doubled
- range of distribution of GI50 values [2]: 55 fold

SMILES: CCOc1ccc(O)cc1 [Compound 12]
- potency / anticancer cell activity (in words) [4]: no potency
